This is a sample that favours compounds with a hit; in the whole collection about 3% have one here.
HTR1E agonist – 5-HT1E receptor agonists, primary screen, cell-based, HTS; CHO 5-HT1E Ga15 NFAT-bla reporter, FRET; 0% DMSO wells, 100% control agonist wells; activation, % at 6 µM; 65,000 tested, 0.69% active; AID 574, 2007;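 active = activation above a set limit, the screen-wide mean activation plus 3 SD, cut at about 8.5% in these data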;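 also: 100% = positive control agonist at 1 µM giving full maximal response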
5HT1E antag – 5-HT1E receptor antagonists, primary screen, cell-based, HTS; 65,000 tested, 0.99% active; 5-hydroxytryptamine receptor 1E (Homo sapiens), P28566; inhibition, % at 6 µM; CHO 5-HT1E Ga15 NFAT-bla reporter, FRET, antagonist;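 active = inhibition above a set limit, the mean inhibition across every tested compound plus 3 SD, cut at about 29% in these data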;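 also: signal is the 460 over 535 nm emission ratio of beta-lactamase substrate; 0% = agonist plus DMSO wells and 100% = wells without agonist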
5HT1a ag – human 5-HT1a receptor agonists, primary screen, cell-based, CHO, Ga15 NFAT-bla reporter; 5-hydroxytryptamine receptor 1A (Homo sapiens), P08908; CHO 5-HT1a Ga15 NFAT-bla reporter, FRET ratio; 0% basal, 100% maximal reference agonist; activation, % at 10 µM; 65,000 tested, 0.56% active; AID 567, 2006;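 active = activation above the screen-wide mean activation plus 3 SD, cut at about 19% in these data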;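 also: 0% = DMSO wells and 100% = 5-CT at EC100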
S1P1 ag pot – S1P1 agonists and agonism potentiators, primary screen, cell-based, primary and confirmation screens, CRE-bla reporter | Sphingosine 1-phosphate receptor 1 (Homo sapiens), P21453 | S1P1 CRE-bla cells, forskolin, beta-lactamase FRET, potentiator mode; S1P1 agonist co-added at EC20, 2 nM; 100% = saturating reference agonist, 0% = basal | activation, % at 9.5 µM | 56,000 tested, 0.57% active | AID 449, 2006;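 active = activation above a cutoff set at the mean activation of all tested compounds plus 3 SD, cut at about 54% in these data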;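 also: forskolin at 4 µM as EC80 and the EC20 agonist is SEW2871; 100% = SEW2871 at its EC100 plus forskolin at EC80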
S1P3 agonist – human S1P3 receptor agonists, primary screen, cell-based, primary and confirmation, NFAT-BLA reporter; AID 373, 2006; 60,000 tested, 0.1% active; activation, % at 4.5 µM; Sphingosine 1-phosphate receptor 3 (Homo sapiens), Q99500; S1P3 NFAT-BLA reporter cells, agonism, FRET ratio; relative to 1 µM S1P, basal subtracted;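 active = activation above the screen-wide mean plus 3 SD, cut at about 4.5% in these data, passing the limit was not always enough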
Target sequence (Q99500 whole entry, looked up): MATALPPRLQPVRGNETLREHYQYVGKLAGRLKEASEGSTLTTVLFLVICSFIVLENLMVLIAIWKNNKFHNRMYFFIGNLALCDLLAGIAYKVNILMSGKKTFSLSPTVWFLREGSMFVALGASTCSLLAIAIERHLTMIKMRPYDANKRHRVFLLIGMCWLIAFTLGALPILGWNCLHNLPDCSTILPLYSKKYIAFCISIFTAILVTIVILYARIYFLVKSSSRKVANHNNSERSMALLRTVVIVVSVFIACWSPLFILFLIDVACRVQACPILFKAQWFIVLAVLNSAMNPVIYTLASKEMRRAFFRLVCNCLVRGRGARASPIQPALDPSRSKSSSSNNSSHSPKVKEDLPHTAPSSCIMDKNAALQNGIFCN
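Material: Human S1P3 NFAT-BLA reporter CHO cells | Incubation: Overnight plating, 4 h compound 37 °C, 2 h substrate RT | Signal: FRET β-lactamase substrate fluorescence, excitation 405 nm, 460/535 nm emission ratio, background-subtracted | Compound: 4.5 µM final, single dose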
5-HT1A blocker – human 5-HT1a receptor antagonists, primary screen, cell-based, CHO, Ga15 NFAT-bla reporter; CHO 5-HT1a Ga15 NFAT-bla reporter, antagonist mode; AID 612, 2007; 62,000 tested, 0.68% active; 5-hydroxytryptamine receptor 1A (Homo sapiens), P08908; inhibition, % at 10 µM;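 active = inhibition above the mean of all tested compounds plus 3 SD, cut at about 43% in these data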;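 also: receptor stimulated by 5-CT agonist at 100 nM near EC80; beta-lactamase reporter measured by ratiometric fluorescence of a cleavable substrate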
* hit, by the source's call; / = not tested or not shown.

SMILES	HTR1E agonist	5HT1E antag	5HT1a ag	S1P1 ag pot	S1P3 agonist	5-HT1A blocker
COc1ccc(CC2C(=O)N(C)C(=O)N(C)C2=O)c(OC)c1	0	-5	22*	-46	0	-52
COCCCn1c(N)c(C(=O)NCCC(C)C)c2nc3ccccc3nc21	12*	-21	34*	-112	10*	-32
COc1ccccc1N1CCN(Cc2cccc(OC)c2O)CC1	13*	5	3	/	-1	32
COc1ccccc1N1CCN(Cc2c(F)cccc2F)CC1	2	11	-1	-7	-1	0
O=C(CN1CCN(CCO)CC1)Nc1ccc(Cl)cc1C(=O)c1ccccc1	-1	8	-1	6	-1	/
CC1(C)CC2(CCO1)NCCN1C(=O)CSC12 (centres undefined)	0	1	-3	-10	-1	0

Screens (PubChem BioAssay)
